# Bioassay records from PubChem BioAssay.
# The list is not random: actives were taken first. Their share in the collection is about 6%.
# EphB4 antag: blocks human EphB4 binding to ephrin-B2. inhibition, % at 7 µM. EphB4 LBD / TNYL-RAW-Alexa532 peptide, fluorescence polarization. 0.15% of 97,000 active;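 active = inhibition above the screen-wide mean inhibition plus 3 SD, cut at about 15% in these data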;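 note: 0% = DMSO wells and 100% = excess unlabeled TNYL-RAW peptide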
# PostGolgi ctrl: yeast control strain growth, post-Golgi counter-screen; efflux-deficient yeast background strain, growth absorbance A615, 16 h; inhibition, % at 10 µM; 5% of 98,000 active
# tolC growth inh: growth inhibitors of E. coli BW25113 tolC mutant; growth inhibition, % at 10 µM (by protocol); OD615; 2.2% of 65,000 active;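 active = growth inhibition at or above a cutoff equal to the mean over every tested compound plus 3 SD, cut at about 60% in these data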;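 note: growth measured after 20 h incubation at 37 °C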
#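 System: E. coli ΔtolC::kan strain BW25113; Buffer or medium: LB broth supplemented with 50 µg/mL kanamycin; Compound: 10 µM final, single dose; Incubation: bacterial growth with compound for 20 h at 37 °C; Signal: A615 absorbance measurement; Evaluation: growth inhibition in percent.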
# PostGolgi yeast: growth inhibition of a yeast mutant, post-Golgi transport screen | post-Golgi transport phenotypic cell assay | 0.9% of 98,000 active | AID 739 | inhibition, % at 10 µM;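 note: yeast cells grown in 1536-well plates; yeast grown about 18 h at 30C before absorbance read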
# Ecoli WT expand: growth inhibitors of E. coli BW25113 wild type. OD600 absorbance. growth inhibition, % at 100 µM. 0.15% of 98,000 active. AID 710;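 active = growth inhibition above about 50% at one test dose, limit read from the data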;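 note: growth measured after 20 h incubation at 37 °C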
# Starred values were filed as active, the others as inactive; nt = no result given. Cut-off read from the data, not from the text of the source, unless noted: active = inhibition above about 30%; inactive = the rest.
SMILES,EphB4 antag,PostGolgi ctrl,tolC growth inh,PostGolgi yeast,Ecoli WT expand
CCc1nnc(NC(=O)c2ccc(S(=O)(=O)N(CC)Cc3ccccc3)cc2)o1,6.0,5.9,100.0*,9.3,2.0
Cn1c(Cc2ccccc2)nnc1SCC(=O)N1CCOCC1,11.3,-5.2,nt,1.0,-2.0
Cn1c(NCCCO)nc2c(c1=O)C1(CCCCC1)Cc1ccccc1-2,-4.3,36.0*,56.2,7.8,-3.0
Cc1cc(C)c(S(=O)(=O)Nc2ccc3c4c(cccc24)CC3)c(C)c1,1.2,61.1*,nt,-0.5,3.0
COc1ccc(-c2ncncc2-c2csc(C)n2)c(O)c1,11.0,3.7,7.9,-0.8,3.0
N#Cc1nc(COc2cccc(Cl)c2)oc1N1CCCC1,2.9,27.9,32.1,17.0,-3.0
CCS(=O)(=O)N1CCN(c2ccccn2)CC1,1.8,-3.5,nt,5.7,6.0
O=C(c1ccc2c(c1)OCCO2)N(c1ccccn1)C1CCCCC1,-1.2,1.4,6.7,-4.1,0.0
Clc1ccccc1CSc1nnc(-c2ccccn2)n1Cc1ccco1,-8.5,13.5,91.5*,-0.2,-6.0
CC(=O)Oc1ccc2c(c1)cc(C)n2C,5.9,nt,nt,nt,nt
O=C(CCCN1C(=O)c2ccccc2C1=O)Oc1ccc(F)cc1,-4.1,38.0*,0.9,-5.7,5.0
Cc1ccc(C(=O)OCn2ncc(Cl)c(Cl)c2=O)cc1,-4.2,48.9*,nt,93.4*,0.0
CCn1c(SCCC(=O)Nc2ccccc2)nnc1-c1ccc(OC)cc1,-6.0,2.9,16.1,1.9,3.0
O=C(NCc1cccc(C(F)(F)F)c1)C1CC(c2c(Cl)cccc2Cl)=NO1 (centres undefined),-1.6,34.0*,nt,-7.5,2.0
Cc1nc(N2CCC(C)CC2)c2oc3ccccc3c2n1,-2.9,30.0*,nt,3.7,-2.0
